From ChEMBL document CHEMBL3351848, “Novel insights into structure and function of factor XIIIa-inhibitor tridegin” (J Med Chem, 2014)
Activity calls are given as the source filed them. The calls are words filed in the database; no cut-off is given here. Residues, ends and D or L forms follow the SMILES beside them. *: point of attachment. X1 = O=C(c1ccccc1-c1c2ccc(=O)cc-2oc2cc(O)ccc12)*

Experiments:
[1] = target: T1, Coagulation factor XIII A chain (Homo sapiens) (UniProt P00488); test: Inhibition of recombinant F13a (unknown origin) using H-Tyr-Glu(pNA)-Val-Lys-Val-Ile-Gly-NH2 as substrate by chromogenic assay
T1 sequence (whole entry): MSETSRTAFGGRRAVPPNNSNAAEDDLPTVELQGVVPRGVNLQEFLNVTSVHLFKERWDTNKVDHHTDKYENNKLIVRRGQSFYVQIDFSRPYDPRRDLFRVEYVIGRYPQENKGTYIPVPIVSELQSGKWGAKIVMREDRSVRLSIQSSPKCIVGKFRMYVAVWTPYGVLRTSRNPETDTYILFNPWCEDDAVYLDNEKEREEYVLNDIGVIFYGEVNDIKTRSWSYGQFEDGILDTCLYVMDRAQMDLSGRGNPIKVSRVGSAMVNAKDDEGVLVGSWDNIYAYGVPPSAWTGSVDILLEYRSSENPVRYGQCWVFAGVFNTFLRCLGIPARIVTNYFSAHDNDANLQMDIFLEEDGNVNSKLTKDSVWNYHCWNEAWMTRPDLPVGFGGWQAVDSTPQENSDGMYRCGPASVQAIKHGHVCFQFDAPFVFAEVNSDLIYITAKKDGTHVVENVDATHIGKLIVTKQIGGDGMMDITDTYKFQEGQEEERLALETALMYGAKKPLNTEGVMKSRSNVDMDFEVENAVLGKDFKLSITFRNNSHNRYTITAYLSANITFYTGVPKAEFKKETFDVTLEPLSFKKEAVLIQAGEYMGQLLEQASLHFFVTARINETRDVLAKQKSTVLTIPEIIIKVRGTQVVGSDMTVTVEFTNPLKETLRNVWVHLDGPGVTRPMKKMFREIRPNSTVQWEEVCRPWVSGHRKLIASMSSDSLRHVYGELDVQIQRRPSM

[2] = target: T2, Protein-glutamine gamma-glutamyltransferase (Homo sapiens) (UniProt P21980); test: Inhibition of human TGase-2 using fluorogenic FRET substrate at 10 uM
T2 sequence (whole entry): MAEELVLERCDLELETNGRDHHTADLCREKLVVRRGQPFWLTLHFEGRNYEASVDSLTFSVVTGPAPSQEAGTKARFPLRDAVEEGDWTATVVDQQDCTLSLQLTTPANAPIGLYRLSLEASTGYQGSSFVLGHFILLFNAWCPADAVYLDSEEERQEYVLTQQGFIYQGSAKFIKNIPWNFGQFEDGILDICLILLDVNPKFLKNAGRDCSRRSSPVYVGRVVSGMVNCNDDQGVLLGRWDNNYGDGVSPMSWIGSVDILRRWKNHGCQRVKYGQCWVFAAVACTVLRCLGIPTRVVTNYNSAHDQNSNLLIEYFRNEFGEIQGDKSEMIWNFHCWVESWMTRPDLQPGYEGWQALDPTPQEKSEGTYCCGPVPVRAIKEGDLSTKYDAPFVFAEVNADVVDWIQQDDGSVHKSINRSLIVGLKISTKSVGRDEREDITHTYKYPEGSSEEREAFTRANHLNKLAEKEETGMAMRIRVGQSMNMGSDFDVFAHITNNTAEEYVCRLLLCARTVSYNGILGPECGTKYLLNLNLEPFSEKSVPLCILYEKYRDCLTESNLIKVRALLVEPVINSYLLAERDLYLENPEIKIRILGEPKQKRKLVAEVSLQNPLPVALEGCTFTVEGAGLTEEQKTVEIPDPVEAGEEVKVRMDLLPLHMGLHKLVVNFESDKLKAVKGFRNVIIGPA

[3] = target: T3, Coagulation factor XIII B chain (Homo sapiens) (UniProt P05160); test: Binding affinity to nonactivated recombinant F13B subunit (unknown origin) by microscale thermophoresis method
T3 sequence (whole entry): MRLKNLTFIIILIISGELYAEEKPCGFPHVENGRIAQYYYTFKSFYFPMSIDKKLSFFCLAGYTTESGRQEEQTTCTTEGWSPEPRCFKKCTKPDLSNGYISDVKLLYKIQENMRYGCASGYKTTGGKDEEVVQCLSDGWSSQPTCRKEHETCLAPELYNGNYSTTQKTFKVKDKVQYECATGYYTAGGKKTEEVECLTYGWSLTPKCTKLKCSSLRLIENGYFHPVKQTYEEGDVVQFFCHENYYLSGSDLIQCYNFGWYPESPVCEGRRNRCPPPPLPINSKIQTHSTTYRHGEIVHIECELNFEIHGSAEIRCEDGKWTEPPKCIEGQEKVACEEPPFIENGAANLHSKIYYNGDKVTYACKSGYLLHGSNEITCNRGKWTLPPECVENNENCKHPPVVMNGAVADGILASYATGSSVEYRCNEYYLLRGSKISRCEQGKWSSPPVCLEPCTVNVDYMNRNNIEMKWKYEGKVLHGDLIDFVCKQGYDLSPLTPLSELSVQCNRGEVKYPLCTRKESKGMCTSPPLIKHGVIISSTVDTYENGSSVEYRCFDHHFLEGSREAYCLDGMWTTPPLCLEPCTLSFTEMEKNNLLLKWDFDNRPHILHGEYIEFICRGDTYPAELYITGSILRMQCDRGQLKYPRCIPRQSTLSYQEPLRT
Outline: (§1)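 Carboxyfluorescein-labeled peptide (2 μM solution, before mixing) in 50 mM Tris-HCl pH 7.5, 0.9% w/v NaCl, with Tween-20 to 0.1% final. Mixed with an equal volume of protein (FXIIIa, FXIII-A or FXIII-B) in the same buffer, 15 concentrations spanning 3.1 μM to 0.1 nM. After 20 min incubation, the mixture was loaded into glass capillaries and thermophoresis read three times per capillary.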

[4] = target: T1, Coagulation factor XIII A chain (Homo sapiens); test: Binding affinity to nonactivated recombinant F13A subunit (unknown origin) by microscale thermophoresis method; outline: as §1
[5] = target: T4, Coagulation factor XIII A chain (Homo sapiens, UniProt P00488); test: Binding affinity to recombinant F13A (unknown origin) by microscale thermophoresis method; outline: as §1
T4 sequence (P00488 whole entry): T1 sequence (whole entry)

Row | Compound | inhibition [1] | inhibition [2] | Activity [3] | Activity [4] | Kd [5]
1 | CC[C@H](C)[C@H](NC(=O)CNC(=O)[C@H](CCC(N)=O)NC(=O)[C@H](Cc1cnc[nH]1)NC(=O)[C@H](Cc1c[nH]c2ccccc12)NC(=O)[C@H](CCC(=O)O)NC(=O)[C@H](CCCCN)NC(=O)[C@H](CS)NC(=O)[C@@H]1CCCN1C(=O)[C@H](CC(C)C)NC(=O)[C@H](CC(C)C)NC(=O)[C@@H](N)CCCCN)C(=O)N1CCC[C@H]1C(=O)N[C@@H](CC(N)=O)C(=O)N1CCC[C@H]1C(=O)N[C@@H](CCCNC(=N)N)C(=O)N[C@@H](CS)C(=O)N[C@@H](Cc1c[nH]c2ccccc12)C(=O)N[C@@H](CS)C(=O)NCC(=O)N[C@@H](C)C(=O)N[C@@H](CC(=O)O)C(=O)N[C@@H](CC(C)C)C(=O)N[C@@H](CCC(=O)O)C(=O)N[C@@H](CS)C(=O)N[C@@H](C)C(=O)N[C@@H](CCC(N)=O)C(=O)N[C@@H](CC(=O)O)C(=O)N[C@@H](CCC(N)=O)C(=O)N[C@@H](Cc1ccc(O)cc1)C(=O)N[C@@H](CS)C(=O)N[C@@H](C)C(=O)N[C@@H](Cc1ccccc1)C(=O)N[C@H](C(=O)N1CCC[C@H]1C(=O)N[C@@H](CCC(N)=O)C(=O)N[C@@H](CS)C(=O)O)[C@@H](C)CC (H-KLLPCKEWHQGIPNPRCWCGADLECAQDQYCAFIPQC-OH) | inactive | < 10% | inactive | inactive | –
2 | CC[C@H](C)[C@H](NC(=O)CNC(=O)[C@H](CCC(N)=O)NC(=O)[C@H](Cc1cnc[nH]1)NC(=O)[C@H](Cc1c[nH]c2ccccc12)NC(=O)[C@H](CCC(=O)O)NC(=O)[C@H](CCCCN)NC(=O)[C@H](CS)NC(=O)[C@@H]1CCCN1C(=O)[C@H](CC(C)C)NC(=O)[C@H](CC(C)C)NC(=O)[C@H](CCCCN)NC(=O)c1ccccc1-c1c2ccc(=O)cc-2oc2cc(O)ccc12)C(=O)N1CCC[C@H]1C(=O)N[C@@H](CC(N)=O)C(=O)N1CCC[C@H]1C(=O)N[C@@H](CCCNC(=N)N)C(=O)N[C@@H](CS)C(=O)N[C@@H](Cc1c[nH]c2ccccc12)C(=O)N[C@@H](CS)C(=O)NCC(=O)N[C@@H](C)C(=O)N[C@@H](CC(=O)O)C(=O)N[C@@H](CC(C)C)C(=O)N[C@@H](CCC(=O)O)C(=O)N[C@@H](CS)C(=O)N[C@@H](C)C(=O)N[C@@H](CCC(N)=O)C(=O)N[C@@H](CC(=O)O)C(=O)N[C@@H](CCC(N)=O)C(=O)N[C@@H](Cc1ccc(O)cc1)C(=O)N[C@@H](CS)C(=O)N[C@@H](C)C(=O)N[C@@H](Cc1ccccc1)C(=O)N[C@H](C(=O)N1CCC[C@H]1C(=O)N[C@@H](CCC(N)=O)C(=O)N[C@@H](CS)C(=O)O)[C@@H](C)CC (X1-KLLPCKEWHQGIPNPRCWCGADLECAQDQYCAFIPQC-OH) | – | – | inactive | inactive | < 100 nM
